Sampled rows, rich in hits. Any-hit rate of the full collection: about 2%.
FXN GAA850 act – FXN promoter activators, primary screen, cell-based, luciferase luminescence, HEK293 lucGAA850. activation, % at 6 µM. AID 540364, 2011. HEK293 lucGAA850 FXN promoter luciferase reporter, 24 h; percent of 10 µM SAHA response. hit rate 0.56% among 360,000;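 active = activation above the average of all compounds screened plus 3 SD, cutoff fixed separately per campaign, cut at about 7.5% in these data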;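 note: 0% = DMSO wells and 100% = 10 µM SAHA wells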
T cell modulator – modulators of CD8 T cell-vesicle binding, primary screen, mouse 2C CD8+ T cells, flow cytometry | response (vesicle binding), % at 7 µM | hit rate 0.068% among 330,000 | 2C CD8+ T cell-vesicle binding; stronger effect = lower value | AID 2052, 2009;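 active = response, share of CD8 T cells binding vesicles, and their 90th percentile fluorescence all below set limits, cut at about 80% in these data, passing the limit was not always enough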;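 note: values below 100% mean blocked vesicle binding to the CD8+ T cells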
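Material: murine 2C transgenic CD8+ T lymphocytes / Also added: QL9-peptide-loaded Drosophila micro-vesicles bearing Ld, ICAM-1 and B7-1 / Schedule: binding step 1.5 h, 37 °C, antibody labelling 20 min, ice / Signal: flow cytometry, PE anti-B7-1 (FL2) versus Alexa647 anti-CD8 (FL8), PFA-fixed / Evaluation: percent CD8+ FL2 mean versus row control / Benchmarks: naked versus QL9-loaded vesicles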
Myeloid diff MLP – induction of myeloid progenitor differentiation, primary screen, cell-based, flow cytometry, MLPCN library; ER-HoxA9 myeloid progenitors, lysozyme-GFP differentiation; calls only at 10 µM; hit rate 1% among 360,000; AID 624256, 2012;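 active = normalized GFP-positive differentiation at or above the plate's own cutoff, the solvent-only control mean plus 3 SD; inconclusive = no clear call, values can overlap the other calls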;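 note: cells exposed to compound for four days before flow analysis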
NR2E3 ag-1 – NR2E3 agonists in two-hybrid cells, primary screen, cell-based, luminescence, CHO-S, Gal4-NCOR/VP16-NR2E3 | inhibition of corepressor binding, % at 3.98 µM | hit rate 0.35% among 360,000 | AID 602229, 2012 | luciferase | Photoreceptor-specific nuclear receptor (Homo sapiens), Q9Y5X4;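 active = inhibition above the mean of all tested compounds plus 3 SD, cut at about 70% in these data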;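 note: 0% = DMSO with NR2E3 transfected cells and 100% = cells lacking NR2E3 construct; higher means lower luciferase signal from less NR2E3 corepressor binding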
Target sequence (Q9Y5X4 whole entry, looked up, the tested form may be a part): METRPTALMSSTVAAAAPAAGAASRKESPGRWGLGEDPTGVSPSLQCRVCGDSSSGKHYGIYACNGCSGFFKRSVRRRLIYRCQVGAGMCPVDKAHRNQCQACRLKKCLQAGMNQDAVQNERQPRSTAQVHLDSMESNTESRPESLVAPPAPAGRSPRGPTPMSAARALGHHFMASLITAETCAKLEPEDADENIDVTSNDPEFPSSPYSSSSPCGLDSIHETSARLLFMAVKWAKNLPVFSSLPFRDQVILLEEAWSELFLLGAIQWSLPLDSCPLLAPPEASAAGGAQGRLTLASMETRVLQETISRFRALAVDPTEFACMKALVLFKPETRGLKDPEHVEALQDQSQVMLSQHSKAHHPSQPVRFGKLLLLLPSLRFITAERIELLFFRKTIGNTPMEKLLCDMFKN
NR2E3 ag-2 – inhibitors of NR2E3-RetCOR corepressor binding, primary screen, NR2E3 agonist project, biochemical, TR-FRET, GST-NR2E3, biotin-RetCOR. Photoreceptor-specific nuclear receptor (Homo sapiens), Q9Y5X4. 1536-well. inhibition of corepressor binding, % at 4.78 µM. hit rate 0.12% among 320,000. AID 2300, 2010;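 active = percent inhibition above the cutoff of mean plus 3 SD of all tested compounds, set per screening campaign, cut at about 20% in these data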;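 note: 0% = DMSO wells and 100% = biotin wells as full block of FRET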
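System: GST-tagged NR2E3 plus biotinylated RetCOR corepressor; Amount: 1.35 nM GST-tagged NR2E3 final; Dosing: single nominal compound dose of 4.8 µM; Schedule: 5 h incubation at 4 °C; Technique: TR-FRET with europium anti-GST and streptavidin-D2, 340 nm excitation; Controls: biotin wells as high control, 0.6% DMSO wells as low control.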
Myeloid diff – inducers of myeloid progenitor differentiation, confirmation, cell-based, GFP/Mac1 flow cytometry, cherry pick 01. shares compounds with Myeloid diff MLP. ER-HoxA9 myeloid progenitors, GFP/Mac1 double-positive flow. calls only. hit rate 2% among 2,300;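 active = share of green or green-and-red cells above 9 and 9% in run 1 or 4 and 3% in run 2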
GFP autofluor – flagged as fluorescent in myeloid differentiation counter-screen. shares compounds with Myeloid diff MLP. ER-HoxA9 myeloid progenitors, no estrogen, GFP autofluorescence flow cytometry; vehicle wells 0%, positive control 100%. fluorescence response, % (test concentration not listed). hit rate 7.4% among 2,300. AID 651707;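 active = over 5% cells positive for green fluorescent reporter, or over 2% positive for both it and APC stain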;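 note: range taken on the double positive population between DMSO and positive control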
* hit, by the source's call; i = inactive; u = inconclusive; x = no result shown; + = active, no number.

SMILES | FXN GAA850 act | T cell modulator | Myeloid diff MLP | NR2E3 ag-1 | NR2E3 ag-2 | Myeloid diff | GFP autofluor
O=C(CCCN1C(=O)/C(=C\c2ccccc2)SC1=S)Nc1ccc(O)cc1 | -3 | 301 | i | 8 | 0 | x | x
Cc1cc(C)n2nc(C(=O)OCC(=O)N3C(C)CCCC3C)nc2n1 (configuration not stated) | -1 | 185 | i | -1 | 0 | x | x
O=C(c1cc(COc2c(F)cccc2F)on1)N1CCC(c2ccccc2F)C1 (configuration not stated) | 3 | 251 | x | -78 | 3 | x | x
O=C(CN1CCCCC1)Nc1nnc(-c2ccc([N+](=O)[O-])cc2)s1 | -3 | 207 | i | -32 | 1 | i | 0
Cc1c(C(=O)NNC(=S)Nc2ccc(S(N)(=O)=O)cc2)oc2ccccc12 | -1 | 145 | i | -28 | 2 | i | 1
O=C1CCN(S(=O)(=O)c2ccccc2)CCN1CCOCc1ccccc1 | 0 | 220 | i | -4 | -2 | x | x
COc1ccc(NC(=O)CN(C)C(=O)CSc2nc3ccccc3s2)cc1 | 0 | 369 | i | -15 | 1 | i | 0
Cc1ccc(OCCn2c(C)nc3ccccc32)cc1 | -1 | 178 | i | 32 | 0 | i | 0
COc1cc(/C=C/C(=O)OC[C@H]2O[C@H](OC3(CO)OC(CO)C(O)C3O)[C@H](O)[C@@H](O)[C@@H]2O)ccc1O (some centres not stated) | 1 | 266 | i | -5 | x | i | 0
COc1cccc(CNC(=O)C2CCN(S(=O)(=O)c3ccc4c(c3)CC(C)N4C(=O)C3CC3)CC2)c1 (configuration not stated) | 1 | 244 | i | 1 | 1 | x | x
N#C/C(=C\Nc1ccc2cn[nH]c2c1)c1nc(-c2ccc(Cl)cc2)cs1 | 4 | 188 | + | -18 | 1 | + | 0
CCSC1=NC(C)(C)C=C(/C=C/c2ccc(Cl)cc2Cl)N1 | 0 | 251 | i | 33 | 2 | x | x
COc1ccc(NC(=O)Cc2ccc(Cl)c(Cl)c2)cn1 | -1 | 312 | i | 2 | -2 | x | x
C[C@@H]1CCCCO[C@@H](CN(C)C(=O)c2ccncc2)[C@@H](C)CN([C@H](C)CO)C(=O)c2cc(N(C)C)ccc2O1 | 1 | x | i | -6 | x | x | x
CCOc1ccccc1NC(=O)C(OC(=O)c1ccc(NC(=O)CC#N)cc1)c1ccccc1 (configuration not stated) | 1 | 456 | + | -7 | 2 | i | 5.3*
COc1ccc([C@H]2N[C@]3(CCCN(Cc4ccco4)C3=O)[C@H]3C(=O)N(Cc4ccccc4)C(=O)[C@@H]23)cc1 | -4 | x | i | -3 | x | x | x
O=C(CSc1ncnc2nc[nH]c12)c1ccc2ccccc2c1 | 1 | 154 | + | -36 | 0 | i | 0
COCCN(C(=O)CSc1nnc(-c2ccccc2F)o1)c1c(N)n(Cc2ccccc2)c(=O)[nH]c1=O | 1 | x | i | -13 | x | x | x
COc1ccc(-n2c(C)cc(C(=O)COc3ccc(C)nc3[N+](=O)[O-])c2C)cc1 | -6 | 255 | i | 16 | 4 | x | x
Cc1nn(C(=O)c2ccc([N+](=O)[O-])cc2)c(C)c1Br | 0 | 190 | + | -2 | 5 | i | 0
COc1ccccc1N1C(=O)c2cccc3c(Cl)ccc(c23)C1=O | 1 | 106 | i | -33 | -4 | i | 0
COc1ccc(OCc2cc(C(=O)NC(C)c3nc(C)cs3)no2)c(Cl)c1 (configuration not stated) | 2 | x | i | -80 | x | x | x
CCN(CC)CCC=C(c1cccs1)c1cccs1 | -2 | x | i | 5 | x | x | x
O=C(C1=C(O)C(=O)N(CCN2CCOCC2)C1c1cccc(O)c1)c1cc2ccccc2o1 (configuration not stated) | -1 | x | i | -30 | x | x | x
CCn1c(SCC(=O)N2CC(C)OC(C)C2)nc2c([nH]c3ccccc32)c1=O (configuration not stated) | 2 | 360 | i | 2 | 3 | x | x
SMILES | FXN GAA850 act | T cell modulator | Myeloid diff MLP | NR2E3 ag-1 | NR2E3 ag-2 | Myeloid diff | GFP autofluor
Clc1ccc2c(NCc3cccs3)ncnc2c1 | 1 | 168 | i | 19 | 0 | x | x
Cc1nc(NCCO)c(C#N)c2c1COC(C)(C)C2 | 2 | 365 | + | 4 | -1 | i | 1
O=C(CSc1nc2ccccc2n1CC(=O)N1CCCC1)Nc1ccc2c(c1)OCO2 | -6 | 412 | + | 13 | 1 | i | 0
COc1ccccc1OCc1nnc(SCCN2CCOCC2)o1 | 1 | 245 | i | 9 | -1 | i | 0
O=c1[nH]c(SCc2nc3c(cnn3-c3ccccc3)c(=O)[nH]2)nc2ccccc12 | -5 | x | + | -48 | x | i | 3
COCCNS(=O)(=O)c1ccc2c3c(cccc13)C(=O)N2C | 1 | 170 | i | -17 | 8 | x | x
Cc1cc(C(=O)CN2C(=O)C(=O)N(Cc3ccccc3)C2=O)c(C)n1Cc1ccccc1 | -1 | 567 | i | -9 | x | x | x
O=C(N/N=C/c1ccccn1)c1ccc(NC(=O)c2cccc([N+](=O)[O-])c2)cc1 | -2 | 174 | i | 2 | -2 | x | x
c1ccc(C2=Nn3c(nnc3-c3ccccn3)SC2)cc1 | -4 | 279 | i | 15 | 1 | i | 0
COc1cccc(C(=O)NC(=S)Nc2ccc3c4c(cccc24)CC3)c1 | 2 | 255 | + | -23 | 3 | i | 1
c1ccc(COCCCn2cc(-c3ccccc3)nn2)cc1 | 0 | 535 | + | -11 | 2 | i | 0
C[C@H](NC(=O)c1ccc(Cl)c(S(=O)(=O)N2CCOCC2)c1)c1nc2ccccc2[nH]1 | -1 | 341 | i | -5 | 1 | x | x
CCCCCC(=O)Nc1sc(C)c(C)c1C#N | 1 | 0 | i | 4 | 1 | i | 0
COc1cccc(C(NC(C)=O)c2nc(-c3ccc(OC)nc3)cs2)c1 (configuration not stated) | 0 | x | i | -32 | x | x | x
CC(C)CN(C(=O)CCCOc1ccc(Cl)cc1Cl)c1c(N)n(Cc2ccccc2)c(=O)[nH]c1=O | -3 | 469 | i | -12 | 3 | x | x

Compound activity from PubChem.
